According to ChEMBL document CHEMBL4732237, “Discovery of 4-alkoxy-2-aryl-6,7-dimethoxyquinolines as a new class of topoisomerase I inhibitors endowed with potent in vitro anticancer activity” (2021):

System: HCT-15
Experiment: Growth inhibition of human HCT-15 cells incubated for 48 hrs by sulforhodamine B assay
Assay type: functional
Details: not given
Method in brief: (§1)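 NCI five-dose screen covering 0.01–100 µM, prepared as 10-fold or ½-log dilutions from DMSO stock. Cells in RPMI 1640 with 5% FBS were exposed for 48 h at 37 °C after 24 h preincubation. Adherent cells were fixed with TCA (final 10%) and suspension cells were settled before fixing. Stain was SRB, read at 515 nm. GI50 = 50% reduction in net protein increase versus control, with Tz taken at drug addition.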

Question: How did the GI50 turn out when `COc1cc2nc(-c3ccc(Cl)cc3)cc(OCCCN3CCOCC3)c2cc1OC` was run?
Answer: Its GI50 is 0.754 µM.

Question: Which GI50 does the source give for `COc1cc2nc(-c3ccc(C(F)(F)F)cc3)cc(OCCCN3CCCCC3)c2cc1OC` here?
Answer: Its GI50 is 0.399 µM.

System: SR
Experiment: Growth inhibition of human SR cells incubated for 48 hrs by sulforhodamine B assay
Assay type: functional
Details: not given
Method in brief: (§2)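 NCI five-dose screen (0.01–100 µM; five concentrations plus control). Cells grown in RPMI 1640/5% FBS/2 mM L-glutamine and preincubated 24 h, with time-zero plates TCA-fixed. Drug exposure 48 h at 37 °C, followed by SRB protein staining and reading at 515 nm. GI50 is the concentration at [(Ti-Tz)/(C-Tz)]×100 = 50.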

Question: For `COc1cc2nc(-c3ccc(Cl)cc3)cc(OCCCN3CCOCC3)c2cc1OC`, which GI50 is on record?
Answer: Its GI50 is 0.414 µM.

Question: How did the GI50 turn out when `COc1cc2nc(-c3ccc(C(F)(F)F)cc3)cc(OCCCN3CCCCC3)c2cc1OC` was run?
Answer: Its GI50 is 0.193 µM.

System: U-251
Experiment: Growth inhibition of human U-251 cells at 10 uM incubated for 48 hrs by sulforhodamine B assay relative to control
Assay type: functional
Details: read-out: GI
Method in brief: (§3)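 NCI one-dose screen across a 59-line panel. Cells were grown in RPMI 1640 with 5% FBS and 2 mM L-glutamine, plated and pre-incubated 24 h, then exposed to drug for 48 h at 37 °C, 5% CO2. Adherent cells were fixed with cold TCA (10% final), stained with 0.4% SRB in 1% acetic acid and read at 515 nm. Result is percent growth relative to no-drug control and time-zero cell count.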

Question: `COc1cc2nc(-c3ccc(Cl)cc3)cc(OCCCN3CCOCC3)c2cc1OC` was tested. Which inhibition of growth at 10 µM did it give?
Answer: The inhibition of growth at 10 µM was 62%.

System: SK-OV-3
Experiment: Growth inhibition of human SK-OV-3 cells at 10 uM incubated for 48 hrs by sulforhodamine B assay relative to control
Assay type: functional
Details: read-out: GI
Method in brief: (§4)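 NCI one-dose screen. Cells grown in RPMI 1640 with 5% FBS and 2 mM L-glutamine, plated and incubated 24 h at 37 °C, 5% CO2. DMSO-dissolved drug added, then 48 h further incubation. Adherent cells fixed with cold TCA, suspension cells fixed after settling. Stained with 0.4% SRB, absorbance read at 515 nm. Reported as percent growth relative to no-drug control and time-zero cell number.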

Question: With `COc1cc2nc(-c3ccc(Cl)cc3)cc(OCCCN3CCOCC3)c2cc1OC` as the molecule, how does the inhibition of growth at 10 µM read?
Answer: Its inhibition of growth at 10 µM is 62%.

System: MDA-MB-435
Experiment: Growth inhibition of human MDA-MB-435 cells incubated for 48 hrs by sulforhodamine B assay
Assay type: functional
Details: not given
Method in brief: as §1

Question: For `COc1cc2nc(-c3ccc(Cl)cc3)cc(OCCCN3CCOCC3)c2cc1OC`, which GI50 is on record?
Answer: The GI50 was 1.9 µM.

Question: How did the GI50 turn out when `COc1cc2nc(-c3ccc(C(F)(F)F)cc3)cc(OCCCN3CCCCC3)c2cc1OC` was run?
Answer: The GI50 was 1.23 µM.

System: IGROV-1
Experiment: Growth inhibition of human IGROV-1 cells at 10 uM incubated for 48 hrs by sulforhodamine B assay relative to control
Assay type: functional
Details: read-out: GI
Method in brief: (§5)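 NCI-60 single-dose screen. Cells were grown in RPMI 1640 with 5% FBS and 2 mM L-glutamine and plated 24 h before drug addition. Compound was added at one concentration in DMSO-derived medium and incubated for 48 h at 37 °C in 5% CO2. Read-out was SRB protein stain at 515 nm. Result is percent growth versus the no-drug control and the time-zero cell count; values below 0 indicate lethality.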

Question: How did the inhibition of growth at 10 µM turn out when `COc1cc2nc(-c3ccc(Cl)cc3)cc(OCCCN3CCOCC3)c2cc1OC` was run?
Answer: Its inhibition of growth at 10 µM is 62%.

System: M14
Experiment: Growth inhibition of human M14 cells at 10 uM incubated for 48 hrs by sulforhodamine B assay relative to control
Assay type: functional
Details: read-out: GI
Method in brief: as §5

Question: `COc1cc2nc(-c3ccc(Cl)cc3)cc(OCCCN3CCOCC3)c2cc1OC` was tested. Which inhibition of growth at 10 µM did it give?
Answer: The inhibition of growth at 10 µM was 62%.

System: MCF7
Experiment: Growth inhibition of human MCF7 cells at 10 uM incubated for 48 hrs by sulforhodamine B assay relative to control
Assay type: functional
Details: read-out: GI
Method in brief: as §5

Question: How did the inhibition of growth at 10 µM turn out when `COc1cc2nc(-c3ccc(Cl)cc3)cc(OCCCN3CCOCC3)c2cc1OC` was run?
Answer: The inhibition of growth at 10 µM was 62%.

Molecular target: T1, DNA topoisomerase 1 (Homo sapiens) (UniProt P11387)
T1 sequence (whole entry): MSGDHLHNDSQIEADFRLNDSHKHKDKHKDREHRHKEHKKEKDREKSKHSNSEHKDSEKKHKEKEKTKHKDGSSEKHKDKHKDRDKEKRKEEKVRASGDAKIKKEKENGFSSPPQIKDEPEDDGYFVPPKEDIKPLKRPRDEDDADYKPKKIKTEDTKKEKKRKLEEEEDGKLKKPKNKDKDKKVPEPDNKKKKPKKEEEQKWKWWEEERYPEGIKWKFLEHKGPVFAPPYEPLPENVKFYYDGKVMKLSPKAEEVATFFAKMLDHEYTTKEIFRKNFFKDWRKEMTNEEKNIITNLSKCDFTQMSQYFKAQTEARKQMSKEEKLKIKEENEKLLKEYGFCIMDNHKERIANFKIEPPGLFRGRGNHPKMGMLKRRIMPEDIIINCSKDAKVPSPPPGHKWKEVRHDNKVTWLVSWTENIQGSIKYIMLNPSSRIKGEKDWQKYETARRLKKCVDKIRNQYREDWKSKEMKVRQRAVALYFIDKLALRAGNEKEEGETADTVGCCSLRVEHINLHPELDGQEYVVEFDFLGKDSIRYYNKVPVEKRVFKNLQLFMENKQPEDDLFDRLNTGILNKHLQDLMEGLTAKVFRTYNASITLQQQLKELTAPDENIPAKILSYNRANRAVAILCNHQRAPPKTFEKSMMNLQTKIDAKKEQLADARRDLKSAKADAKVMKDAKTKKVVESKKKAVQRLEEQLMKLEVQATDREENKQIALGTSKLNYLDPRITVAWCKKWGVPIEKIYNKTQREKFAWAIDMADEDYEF
Experiment: Inhibition of recombinant human TOPO1 assessed as TOP1-DNA cleavage complexes at 1 uM using 3'-[32-P]-117 labeled bp DNA as substrate incubated for 30 mins by SDS-PAGE analysis relative to control
Details: not given

Question: Which inhibition does the source give for `COc1cc2nc(-c3ccc(Cl)cc3)cc(OCCCN3CCOCC3)c2cc1OC` here?
Answer: The inhibition was 50%.

Question: Which inhibition does the source give for `COc1cc2nc(-c3ccc(C(F)(F)F)cc3)cc(OCCCN3CCCCC3)c2cc1OC` here?
Answer: The inhibition was 20%.

System: MDA-MB-231
Experiment: Growth inhibition of human MDA-MB-231 cells at 10 uM incubated for 48 hrs by sulforhodamine B assay relative to control
Assay type: functional
Details: read-out: GI
Method in brief: as §5

Question: How did the inhibition of growth at 10 µM turn out when `COc1cc2nc(-c3ccc(Cl)cc3)cc(OCCCN3CCOCC3)c2cc1OC` was run?
Answer: The inhibition of growth at 10 µM was 62%.

System: COLO 205
Experiment: Growth inhibition of human COLO 205 cells at 10 uM incubated for 48 hrs by sulforhodamine B assay relative to control
Assay type: functional
Details: read-out: GI
Method in brief: as §5

Question: `COc1cc2nc(-c3ccc(Cl)cc3)cc(OCCCN3CCOCC3)c2cc1OC` was tested. Which inhibition of growth at 10 µM did it give?
Answer: Its inhibition of growth at 10 µM is 62%.

System: MOLT-4
Experiment: Growth inhibition of human MOLT-4 cells at 10 uM incubated for 48 hrs by sulforhodamine B assay relative to control
Assay type: functional
Details: read-out: GI
Method in brief: as §4

Question: Which inhibition of growth at 10 µM does the source give for `COc1cc2nc(-c3ccc(Cl)cc3)cc(OCCCN3CCOCC3)c2cc1OC` here?
Answer: The inhibition of growth at 10 µM was 62%.

System: SF-295
Experiment: Growth inhibition of human SF-295 cells at 10 uM incubated for 48 hrs by sulforhodamine B assay relative to control
Assay type: functional
Details: read-out: GI
Method in brief: as §4

Question: Which inhibition of growth at 10 µM does the source give for `COc1cc2nc(-c3ccc(Cl)cc3)cc(OCCCN3CCOCC3)c2cc1OC` here?
Answer: The inhibition of growth at 10 µM was 62%.

System: NCI-H226
Experiment: Growth inhibition of human NCI-H226 cells at 10 uM incubated for 48 hrs by sulforhodamine B assay relative to control
Assay type: functional
Details: read-out: GI
Method in brief: as §4

Question: For `COc1cc2nc(-c3ccc(Cl)cc3)cc(OCCCN3CCOCC3)c2cc1OC`, which inhibition of growth at 10 µM is on record?
Answer: The inhibition of growth at 10 µM was 62%.

System: NCI-H522
Experiment: Growth inhibition of human NCI-H522 cells incubated for 48 hrs by sulforhodamine B assay
Assay type: functional
Details: not given
Method in brief: as §2

Question: With `COc1cc2nc(-c3ccc(Cl)cc3)cc(OCCCN3CCOCC3)c2cc1OC` as the molecule, how does the GI50 read?
Answer: The GI50 was 2.17 µM.

Question: For `COc1cc2nc(-c3ccc(C(F)(F)F)cc3)cc(OCCCN3CCCCC3)c2cc1OC`, which GI50 is on record?
Answer: The GI50 was 2.44 µM.

System: K562
Experiment: Growth inhibition of human K562 cells incubated for 48 hrs by sulforhodamine B assay
Assay type: functional
Details: not given
Method in brief: as §1

Question: For `COc1cc2nc(-c3ccc(Cl)cc3)cc(OCCCN3CCOCC3)c2cc1OC`, which GI50 is on record?
Answer: Its GI50 is 2.71 µM.

Question: With `COc1cc2nc(-c3ccc(C(F)(F)F)cc3)cc(OCCCN3CCCCC3)c2cc1OC` as the molecule, how does the GI50 read?
Answer: The GI50 was 0.578 µM.

System: UO-31
Experiment: Growth inhibition of human UO-31 cells at 10 uM incubated for 48 hrs by sulforhodamine B assay relative to control
Assay type: functional
Details: read-out: GI
Method in brief: as §3

Question: Which inhibition of growth at 10 µM does the source give for `COc1cc2nc(-c3ccc(Cl)cc3)cc(OCCCN3CCOCC3)c2cc1OC` here?
Answer: The inhibition of growth at 10 µM was 62%.

System: A498
Experiment: Growth inhibition of human A498 cells at 10 uM incubated for 48 hrs by sulforhodamine B assay relative to control
Assay type: functional
Details: read-out: GI
Method in brief: as §3

Question: With `COc1cc2nc(-c3ccc(Cl)cc3)cc(OCCCN3CCOCC3)c2cc1OC` as the molecule, how does the inhibition of growth at 10 µM read?
Answer: The inhibition of growth at 10 µM was 62%.

System: HOP-62
Experiment: Growth inhibition of human HOP-62 cells incubated for 48 hrs by sulforhodamine B assay
Assay type: functional
Details: not given
Method in brief: as §1

Question: For `COc1cc2nc(-c3ccc(Cl)cc3)cc(OCCCN3CCOCC3)c2cc1OC`, which GI50 is on record?
Answer: Its GI50 is 1.98 µM.

Question: Which GI50 does the source give for `COc1cc2nc(-c3ccc(C(F)(F)F)cc3)cc(OCCCN3CCCCC3)c2cc1OC` here?
Answer: The GI50 was 0.947 µM.

System: RXF 393
Experiment: Growth inhibition of human RXF 393 cells at 10 uM incubated for 48 hrs by sulforhodamine B assay relative to control
Assay type: functional
Details: read-out: GI
Method in brief: as §4

Question: How did the inhibition of growth at 10 µM turn out when `COc1cc2nc(-c3ccc(Cl)cc3)cc(OCCCN3CCOCC3)c2cc1OC` was run?
Answer: Its inhibition of growth at 10 µM is 62%.

System: NCI-H23
Experiment: Growth inhibition of human NCI-H23 cells incubated for 48 hrs by sulforhodamine B assay
Assay type: functional
Details: not given
Method in brief: as §2

Question: For `COc1cc2nc(-c3ccc(C(F)(F)F)cc3)cc(OCCCN3CCCCC3)c2cc1OC`, which GI50 is on record?
Answer: Its GI50 is 1.91 µM.

System: SK-MEL-2
Experiment: Growth inhibition of human SK-MEL-2 cells incubated for 48 hrs by sulforhodamine B assay
Assay type: functional
Details: not given
Method in brief: as §2

Question: How did the GI50 turn out when `COc1cc2nc(-c3ccc(C(F)(F)F)cc3)cc(OCCCN3CCCCC3)c2cc1OC` was run?
Answer: Its GI50 is 2.64 µM.

System: MCF7
Experiment: Growth inhibition of human MCF7 cells incubated for 48 hrs by sulforhodamine B assay
Assay type: functional
Details: not given
Method in brief: as §1

Question: How did the GI50 turn out when `COc1cc2nc(-c3ccc(Cl)cc3)cc(OCCCN3CCOCC3)c2cc1OC` was run?
Answer: Its GI50 is 2.49 µM.

Question: With `COc1cc2nc(-c3ccc(C(F)(F)F)cc3)cc(OCCCN3CCCCC3)c2cc1OC` as the molecule, how does the GI50 read?
Answer: The GI50 was 1.16 µM.
